This is a sample that favours compounds with a hit; in the whole collection about 3.7% have one here.
F508del corr: CFTR F508del correction in bronchial cells | CFBE cells, YFP halide quenching; stimulated with forskolin plus potentiator P3; % fluorescence drop versus neutral controls | activity (quench increase), % at 7.58 µM | actives 0.36% (n = 350,000);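 active = mean added fluorescence quench of at least 8% versus neutral control, with both replicates also reaching 8%; inconclusive = only one of the mean or replicate conditions met; inactive = mean below 8% and not both replicates reaching 8%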;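 note: cells transiently co-express mutant CFTR-F508del with the halide-sensitive YFP; corrector assay measuring rescue of mutant channel to the surface after 24 h compound exposure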
ERAP1 HTS inh: inhibitors of human ERAP1 aminopeptidase. recombinant ERAP1, Leu-AMC fluorescence, 60 min. inhibition, % at 10.7 µM. actives 0.15% (n = 340,000). AID 652197;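 active = mean replicate inhibition of at least 30%, or all replicates individually reaching that 30% level; inactive = mean below 30% and not every replicate reaching it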;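 note: 0% = neutral control wells and 100% = L-leucinethiol positive control wells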
Target sequence (Q9NZ08 whole entry, looked up): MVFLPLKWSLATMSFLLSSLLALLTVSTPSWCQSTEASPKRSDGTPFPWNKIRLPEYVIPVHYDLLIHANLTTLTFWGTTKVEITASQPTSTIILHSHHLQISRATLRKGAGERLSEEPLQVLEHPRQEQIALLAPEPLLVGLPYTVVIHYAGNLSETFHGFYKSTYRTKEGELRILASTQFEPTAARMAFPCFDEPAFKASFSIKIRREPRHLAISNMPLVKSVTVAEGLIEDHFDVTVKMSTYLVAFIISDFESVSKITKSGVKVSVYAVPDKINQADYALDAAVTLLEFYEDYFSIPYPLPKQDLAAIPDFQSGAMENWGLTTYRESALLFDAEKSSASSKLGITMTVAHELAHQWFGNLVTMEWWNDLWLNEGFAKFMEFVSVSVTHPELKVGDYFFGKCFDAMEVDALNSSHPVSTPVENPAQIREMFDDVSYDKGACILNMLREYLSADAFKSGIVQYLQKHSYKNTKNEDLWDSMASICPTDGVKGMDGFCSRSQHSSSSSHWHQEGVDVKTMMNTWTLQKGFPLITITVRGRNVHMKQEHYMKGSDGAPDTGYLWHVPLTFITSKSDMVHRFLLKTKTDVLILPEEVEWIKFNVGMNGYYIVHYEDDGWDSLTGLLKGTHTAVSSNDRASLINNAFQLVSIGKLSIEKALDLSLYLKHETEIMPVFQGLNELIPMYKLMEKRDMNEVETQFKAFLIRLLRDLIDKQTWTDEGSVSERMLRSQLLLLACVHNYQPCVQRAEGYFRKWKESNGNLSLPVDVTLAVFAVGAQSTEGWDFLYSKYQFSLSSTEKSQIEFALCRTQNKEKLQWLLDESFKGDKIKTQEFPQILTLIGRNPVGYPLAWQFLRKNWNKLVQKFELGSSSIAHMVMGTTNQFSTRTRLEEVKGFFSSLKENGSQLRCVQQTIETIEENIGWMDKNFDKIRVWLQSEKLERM
FGF22 binding: FGF22 (human) thermal shift binding; Q9HCT0; recombinant FGF22 thermal shift, SYPRO orange fluorescence; percent of sucrose octasulfate shift, DMSO zero; activity (Tm shift, normalised), % at 9.99 µM; actives 1.5% (n = 340,000); AID 651658;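 active = mean Tm shift, scaled 0 neutral to 100 positive control, at about 1.3% or above, every replicate too, limit read from the data; inconclusive = no clear call, values can overlap the other calls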
E-selectin induc: induces E-selectin expression in human endothelial cells. P16581. HUVEC E-selectin immunofluorescence imaging; normalized: neutral wells 0, TNF-alpha wells 100. activation, % at 7.58 µM. actives 0.37% (n = 260,000);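 active = mean E-selectin-positive cell signal at least 10% of the positive control, reached in at least 60% of replicates, without over 20% cell loss; inconclusive = no rule given, readout overlaps actives, possibly toxicity-flagged; inactive = the rest, including those meeting only one limit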
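Read-out basis: % PE-positive cells; Test system: HUVEC primary endothelial cells; Technique: immunofluorescence imaging; Dosing: single-point compound dose.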
DENV2 CPE: inhibitors of DENV2 cytopathic effect; AID 651640; CPE inhibition, % at 9.99 µM; DENV2-infected cells, cytopathic effect rescue, plate reader; actives 1.7% (n = 350,000); in the data active = CPE inhibition above about 20%, passing the limit was not always enough; inconclusive = no clear call, values can overlap the other calls; tested in BHK-21 cells;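 note: 0% = median of neutral control wells and 100% = median of positive control wells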
* marks the source's active call; other numbers are inactive results; ? = inconclusive; . = no result given; ! = not active in a repeat.

SMILES	F508del corr	ERAP1 HTS inh	FGF22 binding	E-selectin induc	DENV2 CPE
C[C@H](CO)N1C[C@H](C)[C@@H](CN(C)S(=O)(=O)c2ccccc2)Oc2c(NC(=O)Nc3cccc4ccccc34)cccc2C1=O	3.6	0.7	-0.2	-0.4	168.4*
O=C(C[C@H]1C[C@H]2c3cc(NS(=O)(=O)c4ccc(F)cc4)ccc3O[C@H]2[C@H](CO)O1)NC1CCCCC1	-2.2	3.7	0.3	-0.7	2.8
COc1cc(C(=O)N/C(=C\c2cn(S(=O)(=O)N(C)C)c3ccccc23)C(=O)NCCCO)cc(OC)c1OC	0.3	-2.7	43.5*	-2.7	-3.5
CN(CC1CCCO1)S(=O)(=O)c1ccc(C(=O)Nc2nnc(-c3ccccc3)o2)cc1 (configuration not stated)	8.2*	0.2	-0.5	-0.2	-1.3
CN(C)C(=O)C[C@@H]1CC[C@H]2[C@@H](COc3ccc(NC(=O)C4CCCCC4)cc3C(=O)N2C)O1	0.5	1.5	-0.2	1.1	9.7
C[C@H]1CN([C@@H](C)CO)S(=O)(=O)c2ccc(C#Cc3ccccc3F)cc2O[C@H]1CN(C)C(=O)c1ccc2c(c1)OCO2	9.6*	5.0	0.1	-0.2	3.9
COCC(=O)N1CC2(CN(C(C)=O)C2)c2c([nH]c3cc(OC)ccc23)[C@@H]1CO	-0.2	.	-0.2	0.1	20.1*
CCOc1cc(/C=N/NC(=O)C(=O)NC2CC2)cc(Br)c1O	.	3.4	-0.1	.	46.5*
Cc1nc2nc(N)nc(OCc3ccccc3)c2nc1C	-2.1	.	0.0	.	0.6
O=[N+]([O-])c1ccc(Nc2nc(NC3CCCCC3)nc(N3CCCC3)n2)cc1	3.1	-0.4	43.7*	.	.
C[C@@H]1CCCCO[C@H](CN(C)Cc2ccc3c(c2)OCO3)[C@H](C)CN([C@@H](C)CO)C(=O)c2cc(NC(=O)Nc3ccccc3)ccc2O1	1.1	0.8	-0.7	-0.1	-8.0
C[C@H]1CN([C@@H](C)CO)C(=O)c2cc(NC(=O)Nc3ccc(C(F)(F)F)cc3)ccc2O[C@@H]1CN(C)C(=O)Nc1ccc(C(F)(F)F)cc1	-0.3	1.3	0.2	0.6	-5.2
O=C1CN(C(=O)COC(=O)c2c(F)cccc2Cl)c2ccccc2N1	-0.3	-1.3	-0.1	1.1	25.7*
O=C(CSc1nccc(=O)[nH]1)N1CCOCC1	-0.7	2.9	-0.2	0.5	115.2*
O=C(NC[C@@H]1[C@@H](c2ccccc2)[C@@H](CO)N1CC1CCCC1)c1cccnc1	1.6	.	.	0.0	38.5*
C[C@H](CO)N1C[C@H](C)[C@@H](CN(C)C(=O)c2ccc3c(c2)OCO3)Oc2cc(-c3ccncc3)ccc2S1(=O)=O	-1.2	0.2	0.0	-0.2	1.8
CCOC(=O)/C(C#N)=C1\C(=O)N(Cc2ccccc2)c2ccccc21	0.9	3.5	-0.3	.	3.0
COc1ccc(CN(C)C[C@@H]2Oc3c(NC(=O)c4cc(C)nn4C)cccc3C(=O)N([C@H](C)CO)C[C@@H]2C)cc1	0.9	-0.9	0.1	-0.1	-8.5
CCC(=O)N[C@H]1CC[C@@H](CC(=O)OC)O[C@@H]1CO	-5.0	0.4	0.2	0.0	3.6
COc1ccc(OC)c(-c2cc(C(=O)NC3CCCC3)c3ccccc3n2)c1	-1.1	-1.0	0.0	-0.1	36.1*
C[C@@H]1CN([C@H](C)CO)C(=O)c2cc(NS(C)(=O)=O)ccc2O[C@@H]1CN(C)Cc1ccc(C(F)(F)F)cc1	4.2	-0.1	0.7	110.3*	-9.4
C[C@@H]1CN([C@@H](C)CO)C(=O)c2cccc(NC(=O)Nc3ccccc3)c2O[C@H]1CN(C)S(=O)(=O)c1ccccc1	1.3	-1.6	0.0	?	39.5*
CCn1c(/C=C/c2cc[n+](C)cc2)nc2ccccc21	-1.8	59.0*	0.1	0.2	-1.9
C[C@@H]1CCCCO[C@@H](CN(C)C(=O)CCCN(C)C)[C@H](C)CN([C@H](C)CO)C(=O)c2cc(NC(=O)Cc3ccccc3)ccc2O1	1.5	3.9	-0.9	.	-1.9
C[C@@H]1CCCCO[C@H](CN(C)C(=O)C2CCCCC2)[C@@H](C)CN([C@H](C)CO)C(=O)c2cc(NC(=O)Nc3ccc4c(c3)OCO4)ccc2O1	0.6	-0.8	-0.2	-0.2	?
SMILES	F508del corr	ERAP1 HTS inh	FGF22 binding	E-selectin induc	DENV2 CPE
CCCC(=O)Nc1ccc2c(c1)C(=O)N(C)C[C@@H](OC)[C@H](C)CN(C(=O)c1cnccn1)[C@@H](C)CO2	2.5	0.6	0.1	-0.3	0.3
CCOC(=O)/C(C#N)=C1/C=C(C)c2ccccc2N1	0.3	-12.3	42.9*	.	2.5
Cc1ccc(S(=O)(=O)N2C[C@H]3[C@H]4C(=O)N(Cc5ccccc5)C(=O)[C@H]4CC(=O)[C@H]3[C@@H]2c2ccccc2F)cc1	-1.8	6.2	40.2	2.8	-6.0
c1ccc2nc(SCc3cn4ccccc4n3)cnc2c1	1.5	-0.4	43.1*	.	-11.1
CSC(SC)=C(C#N)C(=O)c1ccccc1	-2.6	1.0	-0.2	0.3	?
Cc1cc(C(=O)COC(=O)/C=C/c2ccc(F)cc2)c(C)n1C	3.0	-0.6	0.0	.	12.1
COc1ccc(CNC(=O)c2cc3c(c(-c4cccc(-c5ccc(C#N)cc5)c4)n2)[C@H](CCO)N([S@@](=O)C(C)(C)C)C3)cc1	0.2	1.3	0.0	5.4	-1.7
C#Cc1ccc([C@@H]2C=C(C(=O)NCc3nc4ccccc4[nH]3)O[C@H](OCC)[C@H]2CCCO)cc1	2.4	-3.6	0.0	-0.1	22.2*!
O=C(NCC[C@@H]1CC[C@H](NC(=O)C2CCC2)[C@@H](CO)O1)c1cnccn1	-2.7	-3.5	-0.3	0.3	6.2
OC[C@H]1[C@H](c2ccc(C#Cc3ccccc3)cc2)[C@@H]2CN(CC3CCOCC3)CCCCN12	-0.1	1.6	-0.2	0.3	-1.8
CN1CCN(C(=O)C[C@@H]2CC[C@H]3[C@@H](COC[C@@H](O)CN3Cc3cccc(Cl)c3)O2)CC1	-2.7	-0.2	0.0	0.1	27.1*
CN(C)CC(=O)N1[C@@H]2c3ccc(-c4ccc(F)cc4)c(=O)n3C[C@@H]2[C@@H](CO)[C@@H]1C(=O)NC1CCC1	-0.3	4.1	0.0	0.3	5.9
C[C@@H]1CN([C@H](C)CO)C(=O)c2cc(NC(=O)Nc3ccc(F)cc3)ccc2O[C@@H](C)CCCCO[C@H]1CN(C)S(=O)(=O)c1cccs1	1.4	3.0	-0.3	3.3	47.0*!
COCC(=O)Nc1ccc2c(c1)C(=O)N(C)C[C@@H](OC)[C@H](C)CN(C(=O)CC1CC1)[C@@H](C)CO2	0.0	0.2	0.2	-0.1	-1.6
CN(C)C(=O)C[C@H]1C[C@@H]2c3cc(NC(=O)Nc4ccccc4F)ccc3O[C@@H]2[C@H](CO)O1	0.6	-1.5	-0.2	0.0	2.7
Cc1noc(C)c1S(=O)(=O)Nc1ccc2c(c1)CC(=O)N([C@H](C)CO)C[C@@H](C)[C@@H](CN(C)Cc1ccc(-c3ccccc3)cc1)O2	-0.1	1.2	-0.2	1.1	5.2
C[C@H](CO)N1C[C@H](C)[C@H](CN(C)C(=O)Nc2ccc3c(c2)OCO3)Oc2ccc(NC(=O)CCCCCC(=O)Nc3ccccc3N)cc2C1=O	2.1	1.5	-0.2	23.5	48.0*

Assay outcomes: PubChem BioAssay, Broad Institute
